# Source: ChEMBL document CHEMBL4602735, “Discovery of (1H-Pyrazolo[3,4-c]pyridin-5-yl)sulfonamide Analogues as Hepatitis B Virus Capsid Assembly Modulators by Conformation Constraint” (J Med Chem, 2020)
# Activity calls are given as the source filed them. No cut-off for these calls is given here.
# Assays:
# [1] = system: Hepatitis B virus; assay: Antiviral activity against HBV infected in human HepAD38 cells assessed as inhibition of intracellular viral DNA accumulation at 2 uM for 4 days by qPCR or qRT-PCR relative to control; type: functional, organism-based
# In short: (§1)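 HepAD38 or HepG2.2.15 cells were treated at 2 µM for 4 days, with medium replaced every 2 days. Intracellular and extracellular DNA and RNA were quantified by qPCR or qRT-PCR, and HBeAg and HBsAg by ELISA. Results were compared with DMSO vehicle as mean ± SD, using a two-tailed t-test.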
# [2] = system: Hepatitis B virus; assay: Antiviral activity against HBV infected in human HepAD38 cells; type: functional, organism-based
# [3] = system: Hepatitis B virus; assay: Inhibition of HBsAg secretion in HBV infected human HepAD38 cells at 2 uM for 4 days by ELISA; type: functional, organism-based; in short: as §1
# [4] = system: Hepatitis B virus; assay: Inhibition of HBsAg secretion in HBV infected human HepG2.2.15 cells at 2 uM for 4 days by ELISA; type: functional, organism-based; settings: HepG2 2.2.15; in short: as §1
# [5] = system: Hepatitis B virus; assay: Antiviral activity against HBV infected in human HepG2.2.15 cells assessed as inhibition of intracellular viral DNA accumulation at 2 uM for 4 days by qPCR or qRT-PCR relative to control; type: functional, organism-based; settings: HepG2 2.2.15; in short: as §1
# [6] = system: Hepatitis B virus; assay: Antiviral activity against HBV infected in human HepAD38 cells assessed as inhibition of intracellular viral RNA accumulation at 2 uM for 4 days by qPCR or qRT-PCR relative to control; type: functional, organism-based; in short: as §1
# [7] = system: Hepatitis B virus; assay: Antiviral activity against HBV infected in […] cells; type: functional, organism-based
# [8] = AUC in C57BL/6 mouse liver at 200 mg/kg, po measured from 5 mins to 24 hrs by HPLC analysis; type: ADME, organism-based; set-up: time upper 24 hr, dose 200 mg/kg, time lower 0.083 hr, route oral; settings: in vivo
# In short: (§2)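 Male C57BL/6 mice, n=3. Dosing 20 mg/kg i.v. or 100 mg/kg p.o. of parent; prodrug p.o. at 100 or 200 mg/kg. The parent compound was measured in blood/plasma and in liver from 5 min onward. Readouts were Cmax, Tmax, t1/2, CL, AUC and oral bioavailability.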
# [9] = Solubility in pH 7.4 phosphate buffer at 1 mg at 25 degC by HPLC analysis; type: physicochemical
# In short: (§3)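 Solubility determined in water or 0.067 M phosphate buffer at pH 5.8, 6.8 and 7.4. Values are reported in mg/mL; ND means below the detection limit.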
# [10] = AUC in C57BL/6 mouse plasma at 200 mg/kg, po measured from 5 mins to 24 hrs by HPLC analysis; type: ADME, organism-based; set-up: time 0.083-24 hr, dose 200 mg/kg, route oral; in short: as §2
# [11] = Drug level in C57BL/6 mouse liver at 100 mg/kg, po measured after 5 mins by HPLC analysis; type: ADME, organism-based; settings: in vivo
# [12] = Cmax in C57BL/6 mouse liver at 100 mg/kg, po measured from 5 mins to 24 hrs by HPLC analysis; type: ADME, organism-based; set-up: dose 100 mg/kg, route oral; settings: in vivo; in short: as §2
# [13] = Cmax in C57BL/6 mouse blood at 200 mg/kg, po measured from 5 mins to 24 hrs by HPLC analysis; type: ADME, organism-based; set-up: dose 200 mg/kg, route oral; in short: as §2
# [14] = Tmax in C57BL/6 mouse blood at 100 mg/kg, po measured from 5 mins to 24 hrs by HPLC analysis; type: ADME, organism-based
# In short: (§4)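 Male C57BL/6 mice, single oral dose of prodrug at 100 or 200 mg/kg; blood and liver levels of the parent compound measured over time; N=3; Tmax taken from the concentration–time profiles.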
# [15] = Solubility in pH 5.8 phosphate buffer at 1 mg at 25 degC by HPLC analysis; type: physicochemical; in short: as §3
# [16] = Oral bioavailability in C57BL/6 mouse liver at 200 mg/kg measured from 5 mins to 24 hrs by HPLC analysis; type: ADME, organism-based; in short: as §2
# [17] = Oral bioavailability in C57BL/6 mouse liver at 100 mg/kg measured from 5 mins to 24 hrs by HPLC analysis; type: ADME, organism-based; in short: as §2
# [18] = Tmax in C57BL/6 mouse liver at 100 mg/kg, po measured from 5 mins to 24 hrs by HPLC analysis; type: ADME, organism-based; in short: as §4
# [19] = Tmax in C57BL/6 mouse liver at 200 mg/kg, po measured from 5 mins to 24 hrs by HPLC analysis; type: ADME, organism-based; in short: as §4
# [20] = Solubility in water at 1 mg at 25 degC by HPLC analysis; type: physicochemical; in short: as §3
# [21] = Cmax in C57BL/6 mouse liver at 200 mg/kg, po measured from 5 mins to 24 hrs by HPLC analysis; type: ADME, organism-based; set-up: dose 200 mg/kg, route oral; settings: in vivo; in short: as §2
# [22] = AUC in C57BL/6 mouse plasma at 100 mg/kg, po measured from 5 mins to 24 hrs by HPLC analysis; type: ADME, organism-based; set-up: time upper 24 hr, dose 100 mg/kg, time lower 0.083 hr, route oral; in short: as §2
# [23] = Tmax in C57BL/6 mouse blood at 200 mg/kg, po measured from 5 mins to 24 hrs by HPLC analysis; type: ADME, organism-based; in short: as §4
# [24] = Half life in mouse plasma by HPLC analysis; settings: in vitro
# [25] = Cmax in C57BL/6 mouse blood at 100 mg/kg, po measured from 5 mins to 24 hrs by HPLC analysis; type: ADME, organism-based; set-up: dose 100 mg/kg, route oral; in short: as §2
# [26] = AUC in C57BL/6 mouse liver at 100 mg/kg, po measured from 5 mins to 24 hrs by HPLC analysis; type: ADME, organism-based; set-up: time 0.083-24 hr, dose 100 mg/kg, route oral; settings: in vivo; in short: as §2
# [27] = Solubility in pH 6.8 phosphate buffer at 1 mg at 25 degC by HPLC analysis; type: physicochemical; settings: phosphate buffer, read-out: solubility; in short: as §3
# [28] = Half life in mouse plasma by HPLC analysis; type: ADME, cell-free
# In short: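 Prodrug incubated in plasma at 37 °C, with percent remaining determined by HPLC to derive half-life.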
# [29] = Stability in pH 5.8 buffer assessed as compound remaining level at 37 degC by HPLC analysis; type: physicochemical
# In short: (§5)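 Prodrug incubated in buffer (0.1 M HCl, pH 5.8, 6.8 or 7.4) at 37 °C; percent of compound remaining determined by HPLC; remaining percentage reported after 3 h, stability meaning no hydrolysis after 2 h.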
# [30] = Stability in pH 7.4 buffer assessed as compound remaining level after 3 hrs at 37 degC by HPLC analysis; type: physicochemical; settings: read-out: Stability; in short: as §5
# [31] = Stability in pH 6.8 buffer assessed as compound remaining level at 37 degC by HPLC analysis; type: physicochemical; in short: as §5
smiles,measurement,setting,value
COc1ccccc1/C(Br)=C(\NC(=O)c1ccc([N+](=O)[O-])cc1)C(=O)N1CCCCC1,inhibition,[1],Active
same,EC50,[2],130 nM
same,inhibition,[3],inactive
same,inhibition,[4],inactive
same,inhibition,[5],Active
same,inhibition,[6],Active
CCC(C)NS(=O)(=O)c1ccc(F)c(C(=O)Nc2ccc(F)c(F)c2)c1 (stereo unspecified),EC50,[7],300 nM
Cc1cc(Nc2nn(C3CC3)c3cnc(S(=O)(=O)N4CCC(OC(=O)CN(C)C)CC4)cc23)ccc1F.O=C(O)CC(O)(CC(=O)O)C(=O)O,AUC,[8],482 nmol·h/g
same,solubility,[9],31 µg/mL
same,AUC,[10],21100 ng·h/mL
same,Drug uptake,[11],> 10 nmol/g
same,Cmax,[12],40 nmol/g
same,Cmax,[13],8.84 µM
same,Tmax,[14],1 h
same,solubility,[15],7600 µg/mL
same,bioavailability,[16],132%
same,bioavailability,[17],87.6%
same,Tmax,[18],2 h
same,Tmax,[19],4 h
same,solubility,[20],8130 µg/mL
same,Cmax,[21],59 nmol/g
same,AUC,[22],7010 ng·h/mL
same,Tmax,[23],1 h
same,half-life,[24],0.783 h
same,Cmax,[25],3.73 µM
same,AUC,[26],306 nmol·h/g
same,solubility,[27],6650 µg/mL
Cc1cc(Nc2nn(C3CC3)c3cnc(S(=O)(=O)N4CCC(OC(=O)[C@H](C)N)CC4)cc23)ccc1F.O=C(O)C(F)(F)F,half-life,[28],0.52 h
same,Stability,[29],85.7%
same,remaining at 3 h,[30],55.6%
same,Stability,[31],80.2%
